Experimental data: ChEMBL document CHEMBL1221386, “Synthesis and pharmacological evaluation of 3-aryl-3-azolylpropan-1-amines as selective triple serotonin/norepinephrine/dopamine reuptake inhibitors” (Bioorg Med Chem Lett, 2010)

Columns and labels:
[1] = molecular target: Cytochrome P450 2C19 (Homo sapiens, UniProt P33261); experiment: Inhibition of CYP2C19; format: ADME
[2] = tested on: Mus musculus; experiment: Anxiolytic activity in mouse assessed as inhibition of marble buried at 30 mg/kg, ip by marble burying test; format: functional; settings: route intraperitoneal
[3] = molecular target: Sodium-dependent serotonin transporter (Rattus norvegicus) (UniProt P31652); experiment: Displacement of [3H]paroxetine from SERT in rat cerebral cortex at 100 nM
Sequence of Sodium-dependent serotonin transporter (Rattus norvegicus) (P31652 whole entry): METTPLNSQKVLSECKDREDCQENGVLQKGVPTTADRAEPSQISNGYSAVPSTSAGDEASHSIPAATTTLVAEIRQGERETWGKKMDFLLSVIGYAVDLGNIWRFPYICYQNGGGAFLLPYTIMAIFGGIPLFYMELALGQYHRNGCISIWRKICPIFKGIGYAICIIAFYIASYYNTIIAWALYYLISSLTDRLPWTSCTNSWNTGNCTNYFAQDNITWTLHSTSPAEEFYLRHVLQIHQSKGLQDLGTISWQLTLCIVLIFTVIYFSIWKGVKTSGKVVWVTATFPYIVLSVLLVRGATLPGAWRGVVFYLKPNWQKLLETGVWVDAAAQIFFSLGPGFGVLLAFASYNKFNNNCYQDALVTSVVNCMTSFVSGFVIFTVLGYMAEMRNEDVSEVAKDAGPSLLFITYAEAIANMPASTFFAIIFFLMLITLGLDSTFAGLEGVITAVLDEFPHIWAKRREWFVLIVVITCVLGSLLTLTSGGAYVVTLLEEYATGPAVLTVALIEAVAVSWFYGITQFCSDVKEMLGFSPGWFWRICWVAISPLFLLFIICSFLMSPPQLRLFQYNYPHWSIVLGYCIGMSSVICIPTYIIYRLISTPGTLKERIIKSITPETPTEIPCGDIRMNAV

[4] = tested on: Mus musculus; experiment: Potentiation of […]-induced serotonin syndrome like behavior in mouse at 30 mg/kg, po; format: functional
Outline: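 Mice, oral dosing. For serotonin potentiation, 5-hydroxytryptophan (5-HTP, serotonin precursor) is given to induce serotonin syndrome-like head twitch/stereotypy counts. Response is expressed as % potentiation relative to control group (0%). Minimal effective dose is the lowest dose reaching p <0.05. Doses are in mg/kg.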

[5] = tested on: Mus musculus; experiment: Antidepressant activity in po dosed mouse assessed as reduction of mobility time by forced swimming test; format: functional
Outline: (§1)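 Mouse forced swimming test with oral dosing. Read-out is immobility time, expressed as % reduction of immobility. Minimal effective dose is the lowest dose with p <0.05. ED50 is given with 95% confidence limits. Doses are in mg/kg.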

[6] = Half life in rat at 10 mg/kg, iv; format: ADME, organism-based; design: dose 10 mg/kg, route intravenous; settings: in vivo
[7] = Half life in rat liver microsomes; format: ADME, Microsome
Outline: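 Metabolic stability in human or rat liver microsomes. Half-lives measurable up to 60 min.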

[8] = tested on: Mus musculus; experiment: Antidepressant activity in po dosed mouse assessed as reduction of mobility time by tail suspension test; format: functional; settings: read-out: MED
Outline: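 Mouse tail suspension test with oral dose–response. Read-out is immobility time, reported as % reduction of immobility. Minimal effective dose is the lowest dose giving p <0.05. Doses are in mg/kg.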

[9] = tested on: Mus musculus; experiment: Antidepressant activity in mouse assessed as change in locomotion at 30 mg/kg, po; format: functional
[10] = tested on: Mus musculus; experiment: Analgesic activity in mouse assessed as reduction of acetic acid-induced writhing at 30 mg/kg
[11] = AUC in rat at 10 mg/kg, iv; format: ADME, organism-based; design: dose 10 mg/kg, route intravenous; settings: plasma
[12] = molecular target: T1, 5-hydroxytryptamine receptor 2C (Homo sapiens) (UniProt P28335); experiment: Inhibition of 5HT2C receptor at 10 uM
T1 sequence (whole entry): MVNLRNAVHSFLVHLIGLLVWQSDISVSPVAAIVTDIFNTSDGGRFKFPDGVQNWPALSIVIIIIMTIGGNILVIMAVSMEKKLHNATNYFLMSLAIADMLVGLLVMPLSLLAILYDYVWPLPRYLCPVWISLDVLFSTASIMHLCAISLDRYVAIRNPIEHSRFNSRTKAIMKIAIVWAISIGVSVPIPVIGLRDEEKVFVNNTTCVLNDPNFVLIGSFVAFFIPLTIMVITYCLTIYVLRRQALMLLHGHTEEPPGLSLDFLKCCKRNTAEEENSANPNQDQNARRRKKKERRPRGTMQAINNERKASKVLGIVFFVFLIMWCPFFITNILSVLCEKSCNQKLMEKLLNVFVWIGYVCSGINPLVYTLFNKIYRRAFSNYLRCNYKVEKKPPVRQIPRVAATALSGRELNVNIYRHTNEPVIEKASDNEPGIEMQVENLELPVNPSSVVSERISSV

[13] = tested on: Mus musculus; experiment: Antidepressant activity in mouse assessed as reduction of mobility time by forced swimming test at 10 mg/kg, po; format: functional; design: scale not given: the % may be the effect or the level left; outline: as §1
[14] = AUC in rat at 10 mg/kg, po; format: ADME, organism-based; design: dose 10 mg/kg, route oral; settings: plasma

Sequence of Cytochrome P450 2C19 (P33261 whole entry): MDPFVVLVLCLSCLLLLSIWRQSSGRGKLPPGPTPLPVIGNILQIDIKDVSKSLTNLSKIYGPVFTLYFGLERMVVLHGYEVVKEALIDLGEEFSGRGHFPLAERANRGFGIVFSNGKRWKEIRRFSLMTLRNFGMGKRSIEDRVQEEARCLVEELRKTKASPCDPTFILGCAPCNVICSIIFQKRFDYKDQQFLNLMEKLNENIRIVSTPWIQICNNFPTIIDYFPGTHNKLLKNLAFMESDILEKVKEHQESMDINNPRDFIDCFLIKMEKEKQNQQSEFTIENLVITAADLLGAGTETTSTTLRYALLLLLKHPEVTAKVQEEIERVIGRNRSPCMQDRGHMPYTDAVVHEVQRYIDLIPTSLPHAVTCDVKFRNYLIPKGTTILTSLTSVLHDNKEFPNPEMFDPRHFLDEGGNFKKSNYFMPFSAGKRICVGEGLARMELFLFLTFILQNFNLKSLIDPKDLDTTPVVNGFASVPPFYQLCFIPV

CNCC[C@@H](c1ccc(Cl)c(Cl)c1)n1nnc(C)n1
IC50 [1]: > 10 µM | inhibition in vivo at 30 mg/kg [2]: 94.4% | inhibition [3]: 61.2% | Activity [4]: 158% | ED50 [5]: 22.2 mg/kg | minimal effective dose ([5]; read-out: MED): 10 mg/kg | half-life [6]: 3.12 h | half-life [7]: 0.933 h | minimal effective dose [8]: 3 mg/kg | Activity [9]: 92% | inhibition in vivo at 30 mg/kg [10]: 94.4% | AUC [11]: 3830 ng·h/mL | inhibition [12]: 66% | Activity [13]: 14.9% | AUC [14]: 1280 ng·h/mL
